Where two headings read alike, the source gives them in different places. Starred links: 1 amine or outer side, 2 acyl side, 3 side chain; linkers in the order of their positions; H or OH if unused. Non-standard residues stand in square brackets, D forms with d. Residues, ends and D or L forms follow the SMILES beside them. No end group written: not given here. X2 = N6‑isopropyl‑N6‑phenethyl‑lysine, CC(C)N(CCCC[C@H](N[*:1])C(=O)[*:2])CCc1ccccc1; Lys(Et,iPr) = CCN(CCCC[C@H](N)C(=O)O)C(C)C; Me3 = trimethyl (on lysine, Kme3) A value given as a limit tells only on which side of the number the result lay.

Experiment [1] deals with T1, PHF1 Tudor domain (Homo sapiens, UniProt O43189). Particulars: previously reported 10-mer peptide; cited from earlier work.
Experiment [2] deals with H3K36me3 15-residue peptide (Homo sapiens) (UniProt P68431). Particulars: cited from earlier work.
In another experiment the target is PHF1 Tudor F65A (Homo sapiens, UniProt O43189, F65A). The experiment is described as follows: ITC binding to PHF1 Tudor aromatic cage mutant F65A. The method in brief:
(§1)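 ITC at 25 °C in 25 mM Tris-HCl pH 7.5, 150 mM NaCl, 2 mM β-mercaptoethanol; typically 100 µM protein, 1 mM compound (10:1). 26 injections, 180 s apart, one-site fit. Fits reach Kd ~100 µM; weaker binding is reported >100 µM. Two independent runs, mean ± SD.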

The target of the next experiment is PHF1 Tudor W41A (Homo sapiens, UniProt O43189, W41A). Nature of the experiment: ITC binding to PHF1 Tudor aromatic cage mutant W41A. The method in brief: as §1
The target of experiment [3] is T1, PHF1 Tudor domain. The experiment is described as follows: ITC binding to PHF1 Tudor domain. Particulars: wildtype PHF1 Tudor domain.
The next experiment addresses PHF1 Tudor Y47A (Homo sapiens, UniProt O43189, Y47A). Nature of the experiment: ITC binding to PHF1 Tudor aromatic cage mutant Y47A. The method in brief: as §1
In experiment [4] the target is H3K36me3 peptide 31-40 (Homo sapiens) (UniProt P68431). Particulars: cited from earlier work.
The target in experiment [5] is PHF1 Tudor domain (residues 25-87) Y47A, N-terminal His tag (UniProt O43189-1 25-87, Y47A). Nature of the experiment: ITC. Background: In ITC the heat of successive injections is recorded.
The target in experiment [6] is PHF19 Tudor domain (residues 49-115), N-terminal His tag. Nature of the experiment: ITC.
For experiment [7], the target named is T2, PHF1 Tudor domain (residues 25-87), N-terminal His tag (UniProt O43189-1 25-87). Nature of the experiment: ITC.
The target of experiment [8] is T2, PHF1 Tudor domain (residues 25-87), …. Nature of the experiment: ITC. The source holds these as a separate data set.

T2 sequence (O43189 25-87): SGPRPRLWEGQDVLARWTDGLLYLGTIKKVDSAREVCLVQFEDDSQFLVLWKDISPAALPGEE
Chain of PHF1 Tudor domain (residues 25-87) Y47A, N-terminal His tag (O43189 25-87 Y47A): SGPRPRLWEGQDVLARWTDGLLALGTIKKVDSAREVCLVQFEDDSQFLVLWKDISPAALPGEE
T1 sequence (O43189 25-87): as the sequence (O43189 25-87) above
Chain of PHF1 (O43189 whole entry): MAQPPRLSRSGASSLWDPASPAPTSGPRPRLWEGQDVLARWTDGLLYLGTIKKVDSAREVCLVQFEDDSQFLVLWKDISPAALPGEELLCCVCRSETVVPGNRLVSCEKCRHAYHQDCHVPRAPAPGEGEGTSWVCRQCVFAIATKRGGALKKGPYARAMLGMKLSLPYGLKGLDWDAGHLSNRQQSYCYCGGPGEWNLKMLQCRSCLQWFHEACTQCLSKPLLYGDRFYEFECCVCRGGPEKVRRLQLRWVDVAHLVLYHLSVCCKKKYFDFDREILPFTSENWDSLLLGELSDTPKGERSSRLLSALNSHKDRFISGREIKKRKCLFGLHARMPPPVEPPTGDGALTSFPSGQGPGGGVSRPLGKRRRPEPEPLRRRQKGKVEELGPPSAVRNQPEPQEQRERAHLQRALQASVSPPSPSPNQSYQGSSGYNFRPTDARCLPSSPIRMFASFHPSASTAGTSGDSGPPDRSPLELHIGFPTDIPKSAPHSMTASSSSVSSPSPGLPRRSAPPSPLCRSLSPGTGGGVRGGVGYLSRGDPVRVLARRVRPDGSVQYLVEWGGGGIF
Chain of PHF1 Tudor F65A (O43189 25-87 F65A): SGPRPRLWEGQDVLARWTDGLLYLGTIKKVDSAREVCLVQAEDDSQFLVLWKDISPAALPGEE
Chain of PHF1 Tudor W41A (O43189 25-87 W41A): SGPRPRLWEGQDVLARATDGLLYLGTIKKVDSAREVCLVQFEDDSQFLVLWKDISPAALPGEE
Chain of PHF1 Tudor (O43189 26-89): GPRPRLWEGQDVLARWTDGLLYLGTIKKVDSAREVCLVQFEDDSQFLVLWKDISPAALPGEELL
Chain of PHF1 Tudor Y47A (O43189 25-87 Y47A): as the sequence (O43189 25-87 Y47A) above

The term Kd denotes a measure of binding affinity in units of concentration. Turning to “H3(31—40): previously reported 10-mer H3K36me3 peptide (ATGGVK(Me3)KPHR; UniProt P68431 32-41, looked up, fragment)”, the Kd with PHF1 Tudor domain [1] was 16 ± 4 µM.

With PHF1 (from UniProt O43189), in experiment [2], the Kd was 4 µM.

Consider `CCN(CCCC[C@H](NC(=O)[C@@H](NC(=O)CNC(=O)CN)C(C)C)C(=O)N[C@@H](CCCCN)C(=O)N1CCC[C@H]1C(=O)N[C@@H](CC(C)C)C(=O)N[C@@H](CCCNC(=N)N)C(N)=O)C(C)C` [UNC7643, Amino(((S)-5-amino-4-((S)-2-((S)-1-((2S,5S,8S)-14-amino-2-(4-aminobutyl)-5-(4-(ethyl(isopropyl)amino)butyl)-8-isopropyl-4,7,10,13-tetraoxo-3,6,9,12-tetraazatetradecanoyl)pyrrolidine-2-carboxamido)-4-methylpentanamido)-5-oxopentyl)amino)methaniminium] (H-GGV[Lys(Et,iPr)]KPLR-NH2), for which the “binding to mutant (in words)” value at PHF1 Tudor F65A, on PHF1 Tudor W41A and on PHF1 Tudor Y47A was “failed to bind” each time. The “fold less potent than UNC6641” value on PHF1 Tudor domain [3] is “about 10 fold”.

For PHF1 Tudor (from UniProt O43189), the equilibrium dissociation constant (Kd) in [4] is 16 µM.

Turning to GGV[X2]KPLR-NH2 [UNC6641], the dissociation constant (Kd) in experiment [5] is greater than 100 µM; in [6], 2.1 µM.

With VGVK(Me3)KPH-NH2 [H3K36me3 peptide H3(33-39) G33V, VGVKme3KPH], the Kd in [7] was 48 µM.

Molecule GGVK(Me3)KPH-NH2 [H3K36me3 peptide H3(33-39), GGVKme3KPH] yielded a Kd in [7] of 52 µM.

As for GGV[N6‑ethyl‑N6‑isopropyl‑lysine]KPLR-NH2 [UNC7643], the equilibrium dissociation constant (Kd) in experiment [5] was greater than 100 µM; in [8], 10.1 µM.

GGVK(Me3)KPHR-NH2 [H3K36me3 peptide H3(33-40), GGVKme3KPHR]: in [7], the equilibrium dissociation constant (Kd) stood at 22.3 µM.

Turning to GGV[N6‑ethyl‑N6‑(1-(furan-2-yl)ethyl)‑lysine]KPLR-NH2 [UNC6640], the Kd in [8] stood at 17.9 µM.

The record behind these values is publication PMC8225578 (Journal of medicinal chemistry, 2021).
